# Laboratory results from ChEMBL document CHEMBL4765483 (J Med Chem, 2021).
# How the values were obtained:
# Details in all cases: Cell membrane
# [1] = target: T1, Adenosine receptor A3 (Homo sapiens) (UniProt P0DMS8); experiment: Displacement of [3H]NECA from adenosine A3 receptor expressed in human HeLa cell membranes at 1 uM incubated for 180 mins by scintillation counting method
# T1 sequence (whole entry): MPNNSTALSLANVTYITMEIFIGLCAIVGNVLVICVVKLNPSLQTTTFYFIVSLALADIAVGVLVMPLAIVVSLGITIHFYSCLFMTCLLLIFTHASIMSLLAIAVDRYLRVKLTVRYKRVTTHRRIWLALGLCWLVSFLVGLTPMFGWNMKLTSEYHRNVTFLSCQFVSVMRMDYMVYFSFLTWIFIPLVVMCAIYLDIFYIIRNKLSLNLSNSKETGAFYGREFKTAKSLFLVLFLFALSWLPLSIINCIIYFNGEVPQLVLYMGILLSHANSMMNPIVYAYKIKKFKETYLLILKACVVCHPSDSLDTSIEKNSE
# Outline: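 hA3AR in HeLa membranes (3 pmol/mg protein) with 10 nM [3H]NECA (KD 8.7 nM); nonspecific binding with 100 μM R-PIA; incubated 180 min at 25 °C, washed, filtered, radioactivity counted.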
# [2] = target: T2, Adenosine receptor A2b (Homo sapiens) (UniProt P29275); experiment: Displacement of [3H]DPCPX from human adenosine A2B receptor expressed in HEK293 cell membranes at 1 uM incubated for 30 mins by scintillation counting method
# T2 sequence (whole entry): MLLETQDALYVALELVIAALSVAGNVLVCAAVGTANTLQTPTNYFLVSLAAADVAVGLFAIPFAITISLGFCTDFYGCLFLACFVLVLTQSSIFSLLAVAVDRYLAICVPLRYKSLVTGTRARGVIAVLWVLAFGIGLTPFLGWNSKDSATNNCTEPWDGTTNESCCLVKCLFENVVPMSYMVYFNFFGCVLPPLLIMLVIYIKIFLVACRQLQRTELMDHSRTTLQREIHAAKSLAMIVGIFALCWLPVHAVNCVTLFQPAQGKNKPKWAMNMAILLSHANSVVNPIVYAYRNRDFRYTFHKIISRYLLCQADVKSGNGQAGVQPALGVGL
# [3] = target: T3, Adenosine receptor A1 (Homo sapiens) (UniProt P30542); experiment: Displacement of [3H]DPCPX from human adenosine A1 receptor expressed in CHO cell membranes at 1 uM incubated for 60 mins by scintillation counting method
# T3 sequence (whole entry): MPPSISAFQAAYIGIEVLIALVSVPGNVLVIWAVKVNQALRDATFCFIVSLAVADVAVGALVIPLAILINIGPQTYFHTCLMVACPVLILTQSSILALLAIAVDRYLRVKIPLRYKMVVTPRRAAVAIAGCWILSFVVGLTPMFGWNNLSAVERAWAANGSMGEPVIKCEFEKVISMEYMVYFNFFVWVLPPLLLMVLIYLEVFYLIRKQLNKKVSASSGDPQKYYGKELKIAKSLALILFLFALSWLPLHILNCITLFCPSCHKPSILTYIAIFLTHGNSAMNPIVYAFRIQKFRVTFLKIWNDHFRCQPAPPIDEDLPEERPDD
# [4] = target: Adenosine receptor A2a (Homo sapiens) (UniProt P29274); experiment: Displacement of [3H]ZM2421385 from adenosine A2A receptor expressed in human HeLa cell membranes at 1 uM incubated for 30 mins by scintillation counting method
# Adenosine receptor A2a (Homo sapiens), sequence (P29274 whole entry): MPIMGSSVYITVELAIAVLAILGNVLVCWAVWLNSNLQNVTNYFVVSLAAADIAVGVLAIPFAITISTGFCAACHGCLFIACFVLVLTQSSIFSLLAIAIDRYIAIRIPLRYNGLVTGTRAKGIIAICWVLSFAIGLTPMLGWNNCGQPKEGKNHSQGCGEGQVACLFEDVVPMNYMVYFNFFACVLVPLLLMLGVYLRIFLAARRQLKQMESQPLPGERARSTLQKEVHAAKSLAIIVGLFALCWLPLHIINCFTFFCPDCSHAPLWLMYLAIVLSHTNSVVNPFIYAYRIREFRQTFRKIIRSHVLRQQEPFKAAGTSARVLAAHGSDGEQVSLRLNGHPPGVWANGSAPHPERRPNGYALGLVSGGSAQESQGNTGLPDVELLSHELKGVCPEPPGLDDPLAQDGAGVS
Compound,inhibition [1],inhibition [2],inhibition [3],inhibition [4],inhibition ([2]; filed as antagonist)
CCC(CC)OC(=O)C1=C(C)NC(=O)NC1c1ccsc1 (racemic),6%,26%,22%,1%,
CC1=C(C(=O)C2CC2)C(c2cccs2)NC(=O)N1 (racemic),15%,1%,1%,1%,
CC1=C(C(=O)NC(C)C)C(c2ccoc2)NC(=O)N1 (racemic),3%,3%,1%,1%,
CC1=C(C(=O)OCC(C)C)C(c2ccsc2)NC(=O)N1C (racemic),4%,1%,8%,2%,
CC1=C(C(=O)OCc2ccccc2)C(c2ccoc2)NC(=O)N1C (racemic),25%,,51%,37%,49%
CCSC(=O)C1=C(C)NC(=O)NC1c1ccoc1 (racemic),1%,1%,3%,1%,
CC1=C(C(=O)C2CC2)C(c2ccsc2)NC(=O)N1 (racemic),1%,1%,2%,4%,
CC1=C(C(=O)NC(C)C)C(c2ccsc2)NC(=O)N1 (racemic),1%,3%,8%,1%,
CCCC(=O)C1=C(C)NC(=O)NC1c1ccsc1 (racemic),1%,9%,6%,11%,
CC1=C(C(=O)OC(C)(C)C)C(c2cccs2)NC(=O)N1 (racemic),7%,38%,26%,10%,
CCSC(=O)C1=C(C)NC(=O)NC1c1cccs1 (racemic),1%,1%,6%,8%,
CCCOC(=O)C1=C(C)N(C)C(=O)NC1c1ccco1 (racemic),8%,23%,3%,2%,
CC1=C(C(=O)OC(C)(C)C)C(c2ccco2)NC(=S)N1 (racemic),9%,9%,3%,1%,
CC1=C(c2ncc(C)o2)C(c2cccs2)NC(=O)N1 (racemic),1%,,21%,7%,45%
CC1=C(C(=O)OC(C)(C)C)C(c2ccsc2)NC(=S)N1 (racemic),16%,26%,16%,22%,
CCC(C)OC(=O)C1=C(C)NC(=O)NC1c1ccsc1 (racemic),7%,39%,5%,1%,
CC1=C(C(=O)OCC(C)C)C(c2cccs2)NC(=O)N1C (racemic),5%,2%,9%,1%,
CC1=C(C(=O)OC(C)(C)C)C(c2ccco2)NC(=O)N1C (racemic),54%,26%,44%,20%,
CCSC(=O)C1=C(C)NC(=O)NC1c1ccsc1 (racemic),2%,17%,11%,1%,
CCNC(=O)C1=C(C)NC(=O)NC1c1ccco1 (racemic),3%,1%,2%,1%,
CCCOC(=O)C1=C(C)NC(=S)NC1c1ccco1 (racemic),1%,,1%,2%,46%
CCOC(=O)C1=C(C)NC(=O)N[C@H]1c1ccsc1,3%,19%,5%,21%,
CC(=O)C1=C(C)NC(=O)NC1c1cccs1 (racemic),3%,2%,11%,2%,
CCNC(=O)C1=C(C)NC(=O)NC1c1cccs1 (racemic),4%,1%,1%,1%,

# Next, values leading:
inhibition [1],inhibition [2],inhibition [3],inhibition [4],inhibition ([2]; filed as antagonist),Compound
25%,,57%,21%,44%,CC1=C(C(=O)OCc2ccccc2)C(c2ccsc2)NC(=O)N1 (racemic)
18%,,19%,1%,43%,CC1=C(C(=O)CC(C)C)C(c2cccs2)NC(=O)N1 (racemic)
1%,1%,1%,1%,,CC1=C(C(=O)SC(C)C)C(c2cccs2)NC(=O)N1 (racemic)
3%,38%,3%,1%,,COC(=O)C1=C(C)NC(=S)NC1c1ccsc1 (racemic)
3%,,25%,1%,48%,COC(=O)C1=C(C)NC(=S)NC1c1ccoc1 (racemic)
1%,,15%,5%,47%,CC1=C(C(=O)OC(C)(C)C)C(c2ccsc2)NC(=O)N1 (racemic)
4%,1%,1%,5%,,CC1=C(C(=O)OC2CCCCC2)C(c2ccco2)NC(=O)N1 (racemic)
16%,1%,4%,4%,,CC1=C(C(=O)OCC(C)C)C(c2ccoc2)NC(=O)N1C (racemic)
31%,22%,13%,15%,,CCN(CC)C(=O)C1=C(C)NC(=O)NC1c1cccs1 (racemic)
22%,26%,24%,13%,,COC(=O)C1=C(C)N(C)C(=O)NC1c1ccsc1 (racemic)
10%,18%,7%,30%,,CC1=C(C(=O)OCC(C)C)C(c2ccco2)NC(=S)N1 (racemic)
16%,10%,1%,1%,,CC1=C(C(=O)C2CC2)C(c2ccoc2)NC(=O)N1 (racemic)
1%,,2%,22%,40%,CC1=C(C(=O)NC(C)C)C(c2cccs2)NC(=O)N1 (racemic)
3%,,4%,2%,45%,CCCOC(=O)C1=C(C)NC(=S)NC1c1ccoc1 (racemic)
1%,4%,8%,2%,,CC1=C(C(=O)OC2CCCCC2)C(c2ccsc2)NC(=O)N1 (racemic)
20%,36%,25%,16%,,CC1=C(C(=O)OCc2ccccc2)C(c2ccoc2)NC(=S)N1 (racemic)
1%,3%,7%,14%,,CC1=C(C(=O)OC2CCCCC2)C(c2cccs2)NC(=O)N1 (racemic)
5%,28%,17%,2%,,CCC(CC)OC(=O)C1=C(C)NC(=O)NC1c1ccoc1 (racemic)
11%,1%,2%,3%,,CCCOC(=O)C1=C(C)N(C)C(=O)NC1c1ccsc1 (racemic)
5%,7%,2%,5%,,CCOP(=O)(OCC)C1=C(C)NC(=O)NC1c1cccs1 (racemic)
14%,35%,18%,1%,,CC1=C(C(=O)OC(C)(C)C)C(c2ccsc2)NC(=O)N1C (racemic)
2%,9%,2%,23%,,CCCC(=O)C1=C(C)NC(=O)NC1c1cccs1 (racemic)
